The text below walks through data of ChEMBL document CHEMBL4411310, “Identification of a novel DGKα inhibitor for XLP-1 therapy by virtual screening” (Eur J Med Chem, 2019).

pIC50, pKi: −log10 of the molar value. Activity calls are given as the source filed them. The rule behind the calls is not given here.

T1 sequence (P23743 whole entry): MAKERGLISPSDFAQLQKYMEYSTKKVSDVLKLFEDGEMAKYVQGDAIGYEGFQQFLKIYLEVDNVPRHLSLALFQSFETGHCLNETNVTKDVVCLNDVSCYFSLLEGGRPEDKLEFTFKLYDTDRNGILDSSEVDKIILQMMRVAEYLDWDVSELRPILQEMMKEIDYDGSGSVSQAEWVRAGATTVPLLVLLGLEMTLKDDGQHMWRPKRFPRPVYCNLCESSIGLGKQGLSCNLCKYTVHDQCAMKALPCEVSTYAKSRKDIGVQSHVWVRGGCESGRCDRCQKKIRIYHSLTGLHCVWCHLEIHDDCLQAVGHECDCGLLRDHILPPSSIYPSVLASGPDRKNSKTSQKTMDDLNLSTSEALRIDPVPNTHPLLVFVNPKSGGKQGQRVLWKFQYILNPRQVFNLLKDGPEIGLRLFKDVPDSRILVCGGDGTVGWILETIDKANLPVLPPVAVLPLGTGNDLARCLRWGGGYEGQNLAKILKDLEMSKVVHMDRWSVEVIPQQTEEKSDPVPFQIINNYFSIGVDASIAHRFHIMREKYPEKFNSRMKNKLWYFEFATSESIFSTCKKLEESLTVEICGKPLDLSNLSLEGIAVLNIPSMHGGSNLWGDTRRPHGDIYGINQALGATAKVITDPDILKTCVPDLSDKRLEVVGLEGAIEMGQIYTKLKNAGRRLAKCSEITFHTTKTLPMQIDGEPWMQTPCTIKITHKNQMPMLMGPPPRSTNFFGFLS
Chain of Diacylglycerol kinase alpha (Rattus norvegicus, UniProt P51556) (P51556 whole entry): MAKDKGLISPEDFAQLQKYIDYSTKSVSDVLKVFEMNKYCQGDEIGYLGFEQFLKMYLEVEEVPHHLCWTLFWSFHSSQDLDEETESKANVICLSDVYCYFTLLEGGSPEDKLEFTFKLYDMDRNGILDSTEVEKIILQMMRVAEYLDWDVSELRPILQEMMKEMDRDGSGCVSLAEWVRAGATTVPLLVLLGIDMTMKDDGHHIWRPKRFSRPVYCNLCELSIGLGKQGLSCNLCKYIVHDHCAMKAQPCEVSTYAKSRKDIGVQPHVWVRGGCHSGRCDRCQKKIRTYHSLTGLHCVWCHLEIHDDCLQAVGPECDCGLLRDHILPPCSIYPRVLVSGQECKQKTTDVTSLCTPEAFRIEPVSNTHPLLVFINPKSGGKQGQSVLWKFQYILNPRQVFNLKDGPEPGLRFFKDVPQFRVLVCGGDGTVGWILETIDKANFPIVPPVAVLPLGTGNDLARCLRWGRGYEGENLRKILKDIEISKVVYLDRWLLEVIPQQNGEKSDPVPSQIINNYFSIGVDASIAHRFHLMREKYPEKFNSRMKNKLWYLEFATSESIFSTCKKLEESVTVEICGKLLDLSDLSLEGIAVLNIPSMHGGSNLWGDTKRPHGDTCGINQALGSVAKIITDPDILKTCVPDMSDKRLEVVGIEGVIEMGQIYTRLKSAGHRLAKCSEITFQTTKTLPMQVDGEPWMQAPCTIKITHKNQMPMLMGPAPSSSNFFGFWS

The first data set addresses T1, Diacylglycerol kinase alpha (Homo sapiens, UniProt P23743). The data set can be described thus: Inhibition of OST-tagged DGKalpha (unknown origin) expressed in MDCK cell homogenates assessed as residual activity at 100 uM using DAG as substrate measured after 5 mins in presence of [gamma-32P]ATP by TLC analysis relative to control.
Conditions: not given
The class given is cell-free.
Regarding `O=C1CC2(CCCC2)C(=O)N1CN1CCN(C(c2ccccc2)c2ccccc2)CC1`, the Activity was determined as 68%.

On to `O=C(CCCN1CCC(O)(c2ccc(Cl)cc2)CC1)c1ccc(F)cc1`, for which the Activity amounted to 62%.

Take `O=C(Cc1cn2ccsc2n1)N1CCN(C(c2ccccc2)c2ccccc2)CC1`: the Activity stood at 64%.

In the case of `O=C(CN1CCN(Cc2ccccc2)CC1)c1c[nH]c2ccccc12`, the Activity worked out at 72%.

For `O=C(Cn1cnc2sccc2c1=O)N1CCN(C(c2ccccc2)c2ccccc2)CC1`, the Activity was found to be 75%.

Consider `Cc1nc2sccn2c(=O)c1CCN1CCC(=C(c2ccccc2)c2ccc(F)cc2)CC1`, for which the Activity was found to be 27%.

Take `COc1ccccc1N1CCN(CCCNc2cc(=O)n(C)c(=O)n2C)CC1`: the Activity amounted to 75%.

In a further data set the target is T1, Diacylglycerol kinase alpha. In words: Inhibition of OST-tagged DGKalpha (unknown origin) expressed in MDCK cell homogenates using DAG as substrate measured after 5 mins in presence of [gamma-32P]ATP by TLC analysis. The class given is cell-free.
Conditions: not given
The method in brief:
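Doxycycline-induced (1 μg/ml, 2 days) MDCK cells expressing OST-DGKα, homogenized in Hepes pH 8 buffer with EDTA, EGTA, vanadate and protease inhibitors. Initial velocity measured 5 min at 27 °C with saturating 1,2-dioleoyl-sn-glycerol and γ32P-ATP plus 25 μM unlabelled ATP and MgCl2. Stopped with HCl, lipids extracted, separated by TLC, radioactive phosphatidic acid quantified by imager. IC50 from 0.1–100 μM, ≥3 experiments, normalized fit.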
In the case of `Cc1nc2sccn2c(=O)c1CCN1CCC(=C(c2ccccc2)c2ccc(F)cc2)CC1`, the pIC50 is 4.70 to 4.71.

The target of another data set is Diacylglycerol kinase zeta (Homo sapiens) (UniProt Q13574). In words: Inhibition of DGKzeta (unknown origin) expressed in human 293T cells at 100 uM using DAG as substrate measured after 5 mins in presence of [gamma-32P]ATP by TLC analysis.
Chain of Diacylglycerol kinase zeta (Homo sapiens) (Q13574 whole entry): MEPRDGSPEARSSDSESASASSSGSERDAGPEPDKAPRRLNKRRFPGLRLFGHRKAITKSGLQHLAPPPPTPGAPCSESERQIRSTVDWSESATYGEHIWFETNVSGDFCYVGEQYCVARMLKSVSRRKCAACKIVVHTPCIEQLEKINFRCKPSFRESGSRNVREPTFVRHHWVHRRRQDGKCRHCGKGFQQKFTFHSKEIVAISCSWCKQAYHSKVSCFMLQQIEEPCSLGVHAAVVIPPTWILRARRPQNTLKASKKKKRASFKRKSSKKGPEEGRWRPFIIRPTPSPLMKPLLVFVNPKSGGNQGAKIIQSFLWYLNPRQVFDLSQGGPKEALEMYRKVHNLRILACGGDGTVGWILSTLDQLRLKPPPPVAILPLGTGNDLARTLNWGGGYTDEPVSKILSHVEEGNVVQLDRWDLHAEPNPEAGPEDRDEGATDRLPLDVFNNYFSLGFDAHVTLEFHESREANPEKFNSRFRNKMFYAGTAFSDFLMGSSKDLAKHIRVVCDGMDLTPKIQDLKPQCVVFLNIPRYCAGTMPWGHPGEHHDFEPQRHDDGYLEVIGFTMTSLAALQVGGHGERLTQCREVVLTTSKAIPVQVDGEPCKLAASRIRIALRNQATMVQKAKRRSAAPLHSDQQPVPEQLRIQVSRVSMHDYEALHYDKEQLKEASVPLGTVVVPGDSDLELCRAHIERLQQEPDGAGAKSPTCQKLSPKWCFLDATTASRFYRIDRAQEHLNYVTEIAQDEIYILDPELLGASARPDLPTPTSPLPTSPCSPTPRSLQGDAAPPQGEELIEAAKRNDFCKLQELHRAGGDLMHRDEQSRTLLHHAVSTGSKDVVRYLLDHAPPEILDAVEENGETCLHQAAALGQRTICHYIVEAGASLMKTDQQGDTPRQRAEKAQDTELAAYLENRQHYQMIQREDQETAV
Conditions: not given
The gist of the method: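 293T cells transiently transfected with the DGKζ plasmid or empty vector; homogenates collected 48 h later. Compound at 100 μM. Reaction run 5 min at 27 °C with saturating 1,2-dioleoyl-sn-glycerol, γ32P-ATP plus 25 μM unlabelled ATP, and MgCl2, at pH 8. Stopped with HCl, lipids extracted and separated by TLC, read by phosphorimaging. At least three experiments in triplicate.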
As for `Cc1nc2sccn2c(=O)c1CCN1CCC(=C(c2ccccc2)c2ccc(F)cc2)CC1`, the inhibition result was “inactive”.

For the next data set, the system named is Serotonin (5-HT) receptor. The data set can be described thus: Antagonist activity at serotonin receptor in human PBMC assessed as inhibition of PMA-stimulated superoxide anion generation at 10 uM preincubated for 1 hr followed by PMA-stimulation and measured after 30 mins by spectrophotometric method. The conditions noted are these: 0.5 h.
With `O=C1/C(=C\C=C\c2ccco2)SC(=S)N1NS(=O)(=O)c1ccccc1`, the “inhibition (INH)” value was “Not Active”.

Turning to `O=C(c1ccc(F)cc1)C1CCN(CCn2c(=O)[nH]c3ccccc3c2=O)CC1` [KETANSERIN], the “inhibition (INH)” value is on record as “Active”.

The next data set concerns Jurkat. The data set can be described thus: Cytotoxicity against human Jurkat cells assessed as reduction in cell viability at 1 uM after 24 hrs by trypan blue exclusion assay. The class given is cell-based.
Conditions: not given
The method in brief: (§1)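 SAP-shRNA or control-shRNA Jurkat cells, 0.5 × 10^5 cells/well in triplicate, in wells left uncoated or precoated for 24 h at 4 °C with anti-CD3 OKT3 (50 μg/ml) or PHA-P (50 μg/ml). Inhibitor at 1 μM or DMSO control for 24 h. Live cells counted by trypan blue exclusion; % cell loss versus untreated controls. At least three experiments.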
`O=C1/C(=C\C=C\c2ccco2)SC(=S)N1NS(=O)(=O)c1ccccc1`: the Activity entry is listed as “Toxic”.

Turning to `O=C(c1ccc(F)cc1)C1CCN(CCn2c(=O)[nH]c3ccccc3c2=O)CC1` [KETANSERIN], the Activity result was “Non-Toxic”.

For a further data set, the target named is T1, Diacylglycerol kinase alpha. The data set can be described thus: Inhibition of DGKalpha in OKT3-induced human Jurkat cells harboring SAP ShRNA assessed as restoration of restimulation-induced cell death at 1 uM measured after 24 hrs by trypan blue exclusion method. The class given is cell-based.
Conditions: not given
The method in brief: as §1
Take `O=C1/C(=C\C=C\c2ccco2)SC(=S)N1NS(=O)(=O)c1ccccc1`: the inhibition entry is “Active”.

As to `O=C(c1ccc(F)cc1)C1CCN(CCn2c(=O)[nH]c3ccccc3c2=O)CC1` [KETANSERIN], the inhibition entry was “Active”.

The target is the same in another data set. In words: Inhibition of DGKalpha in PHA-induced human Jurkat cells harboring SAP ShRNA assessed as restoration of restimulation-induced cell death at 1 uM measured after 24 hrs by trypan blue exclusion method. The class given is cell-based.
Conditions: not given
The gist of the method:
as §1
In the case of `O=C1/C(=C\C=C\c2ccco2)SC(=S)N1NS(=O)(=O)c1ccccc1`, the inhibition result is “Active”.

On to `O=C(c1ccc(F)cc1)C1CCN(CCn2c(=O)[nH]c3ccccc3c2=O)CC1` [KETANSERIN], for which the inhibition result was “Active”.

A further data set concerns the target T-cell receptor (Homo sapiens) (UniProt P04437+P01848+P04435+P03979). The data set can be described thus: Effect on TCR signaling in OKT3-induced human T-cells harboring SiRNA assessed as restoration of restimulation-induced cell death at 1 to 10 uM preincubated for 30 mins followed by OKT3 stimulation and measured 24 hrs post dose by propidium iodide staining based flow cytometry.
Conditions: not given
The method in brief: (§2)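 PBL from healthy donors, activated with anti-CD3/CD28 and then kept in IL-2. siRNA (SAP or control, 200 pmol) delivered by nucleofection, then 4 days in IL-2. 10^5 cells/well in triplicate; inhibitor (1, 5, 10 μM) added 30 min before OKT3 restimulation (1–500 ng/ml) for 24 h. PI staining, fixed 30 s flow acquisition; % cell loss.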
Take `O=C1/C(=C\C=C\c2ccco2)SC(=S)N1NS(=O)(=O)c1ccccc1`: the outcome was Active.

In the case of `O=C(c1ccc(F)cc1)C1CCN(CCn2c(=O)[nH]c3ccccc3c2=O)CC1` [KETANSERIN], the outcome was inactive.

Another data set deals with T-cell. In words: Cytotoxicity against human T cells assessed as cell death at 1 to 10 uM measured after 24 hrs propidium iodide staining based flow cytometry.
Conditions: not given
The gist of the method: as §2
For `O=C(c1ccc(F)cc1)C1CCN(CCn2c(=O)[nH]c3ccccc3c2=O)CC1` [KETANSERIN], the Activity entry is on record as “Non-Toxic”.

A further data set concerns the target T1, Diacylglycerol kinase alpha. In words: Inhibition of DGKalpha in OKT3-induced human T cells harboring SAP SiRNA assessed as restoration of restimulation-induced cell death at 1 to 10 uM preincubated for 30 mins followed by OKT3 stimulation and measured 24 hrs post dose by propidium iodide staining based flow cytometry.
Conditions: not given
The method in brief: as §2
For the compound `O=C(c1ccc(F)cc1)C1CCN(CCn2c(=O)[nH]c3ccccc3c2=O)CC1` [KETANSERIN], the inhibition entry is “inactive”.

The next data set shares this target. In words: Inhibition of DGKalpha in OKT3-induced human T cells harboring SAP SiRNA assessed as restoration of restimulation-induced cell death at >=5 uM preincubated for 30 mins followed by OKT3 stimulation and measured 24 hrs post dose by propidium iodide staining based flow cytometry.
Conditions: not given
The gist of the method: as §2
`O=C1/C(=C\C=C\c2ccco2)SC(=S)N1NS(=O)(=O)c1ccccc1`: the inhibition entry was “Active”.

In another data set the target is Diacylglycerol kinase alpha (Sus scrofa, UniProt P20192). In words: Inhibition of pig FLAG3-tagged DGKalpha expressed in African green monkey COS7 cells using 1,2-dioleoyl-sn-glycerol as substrate measured after 30 mins by ADP-Glo luminescence assay.
Chain of Diacylglycerol kinase alpha (Sus scrofa, UniProt P20192) (P20192 whole entry): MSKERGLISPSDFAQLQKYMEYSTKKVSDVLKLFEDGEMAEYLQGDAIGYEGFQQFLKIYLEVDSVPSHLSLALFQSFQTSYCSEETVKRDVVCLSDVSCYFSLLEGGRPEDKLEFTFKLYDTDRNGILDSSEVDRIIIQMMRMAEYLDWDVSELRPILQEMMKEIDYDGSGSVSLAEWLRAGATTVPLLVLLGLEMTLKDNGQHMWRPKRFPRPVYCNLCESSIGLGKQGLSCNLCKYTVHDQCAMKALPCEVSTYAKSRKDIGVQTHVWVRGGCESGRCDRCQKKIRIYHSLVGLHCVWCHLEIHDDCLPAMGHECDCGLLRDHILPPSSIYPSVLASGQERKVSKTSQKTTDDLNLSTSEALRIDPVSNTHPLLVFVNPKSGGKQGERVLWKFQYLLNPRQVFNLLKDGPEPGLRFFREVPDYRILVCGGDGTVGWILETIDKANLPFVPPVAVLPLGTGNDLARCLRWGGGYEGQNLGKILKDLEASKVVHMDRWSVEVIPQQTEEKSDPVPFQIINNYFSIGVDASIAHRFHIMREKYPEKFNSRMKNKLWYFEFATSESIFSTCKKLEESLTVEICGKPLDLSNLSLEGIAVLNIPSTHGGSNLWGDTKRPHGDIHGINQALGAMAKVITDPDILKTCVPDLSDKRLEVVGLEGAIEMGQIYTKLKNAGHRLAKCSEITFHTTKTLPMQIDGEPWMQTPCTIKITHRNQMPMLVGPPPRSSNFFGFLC
Conditions: not given
For the compound `O=C1/C(=C\C=C\c2ccco2)SC(=S)N1NS(=O)(=O)c1ccccc1`, the pIC50 was 6.22.

Consider `Cc1nc2sccn2c(=O)c1CCN1CCC(=C(c2ccccc2)c2ccc(F)cc2)CC1`, for which the pIC50 was 4.60.

Another data set deals with T1, Diacylglycerol kinase alpha. The data set can be described thus: Inhibition of DGKalpha in human erythrocytes using OAG as substrate preincubated for 1 min followed by OAG addition and measured after 8 mins in presence of [gamma-32P]ATP. The class given is cell-based.
Conditions: not given
With `CC[C@H](C)[C@@H](OC(C)=O)[C@@H](C)C1=CC(=O)C2=C(O[C@]3(C)CC[C@H]4O[C@@H](C(C)(C)O)CC[C@]4(C)[C@H]3[C@@H]2O)C1=O` [COCHLIOQUINONE A], the pKi is 5.65.

Take `C/C=C(\C)[C@@H](OC(C)=O)[C@@H](C)C1=CC(=O)C2=C(O[C@]3(C)CC[C@H]4O[C@@H](C(C)(C)O)CC[C@]4(C)[C@H]3[C@@H]2O)C1=O` [STEMPHONE]: the pKi is 5.48.

`CCCCCCCC(=O)OCCOC(=O)CCCCCCC` [ETHYLENE GLYCOL DIOCTANOATE]: the pKi was 4.24.

For the compound `Cc1nc2sccn2c(=O)c1CCN1CCC(=C(c2ccccc2)c2ccc(F)cc2)CC1`, the pIC50 was 5.42.

A further data set addresses Diacylglycerol kinase alpha (Rattus norvegicus, UniProt P51556). The data set can be described thus: Inhibition of rat FLAG-tagged DGKalpha expressed in HEK293T cells using DAG as substrate measured after 15 mins in presence of [gamma-32P]ATP by scintillation counting method.
Conditions: not given
In the case of `Cc1nc2sccn2c(=O)c1CCN1CCC(=C(c2ccccc2)c2ccc(F)cc2)CC1`, the pIC50 is 4.70.

For the next data set, the target named is T1, Diacylglycerol kinase alpha. The data set can be described thus: Inhibition of DGKalpha expressed in 293T cell homogenates at 100 uM using DAG as substrate measured after 5 mins in presence of [gamma-32P]ATP by TLC analysis relative to control.
Conditions: not given
For `Cc1nc2sccn2c(=O)c1CCN1CCC(=C(c2ccccc2)c2ccc(F)cc2)CC1`, the inhibition amounted to 68%.
